Data taken from ChEMBL document CHEMBL2203169, “Effect of allyl sulfides from garlic essential oil on intracellular ca2+ levels in renal tubular cells” (J Nat Prod, 2012).
Active and inactive are the calls of the source. The calls are words filed in the database; no cut-off is given here.

Key:
[1] = tested on: MDCK; test: Induction of intracellular calcium level in MDCK cells assessed as net peak value at 10 uM by Fura-2 in calcium free medium; type: functional, Canis lupus familiaris
Method in brief: (§1)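 Fura-2-loaded MDCK suspension (0.5 million cells/mL) in Ca2+-free medium, where CaCl2 was replaced by 0.1 mM EGTA; 25 °C, stirred cuvette. Signals recorded at 340/380 nm excitation and 510 nm emission every 1 s. Store depletion used 1 μM thapsigargin, applied before compound or after 220 s compound preincubation. Phospholipase C tests used 10 μM ATP and 2 μM U73122. [Ca2+]i calculated with Kd 155 nM. Means ± SEM, n = 5.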

[2] = tested on: MDCK; test: Induction of intracellular calcium level in MDCK cells at 100 uM by Fura-2 in calcium free medium in presence of phospholipase C inhibitor U73122; conditions: Canis lupus familiaris
[3] = tested on: MDCK; test: Induction of intracellular calcium level in MDCK cells at 10 uM by Fura-2 in calcium free medium in presence of 10 uM U73343 inactive analogue of U73122 phospholipase C inhibitor; type: functional, cell-based; conditions: Canis lupus familiaris
Method in brief: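 MDCK cells were trypsinized, recovered 1 h, then loaded with 2 μM fura-2/AM for 30 min at 25 °C. They were read in a stirred cuvette at 25 °C (0.5 million cells/mL) in Ca2+-free medium with 0.1 mM EGTA in place of CaCl2. Ex 340/380 nm, em 510 nm, 1 s intervals. Pretreatment was 2 μM U73122 or 10 μM U73343 before ATP. Kd 155 nM; n=5.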

[4] = tested on: MDCK; test: Induction of intracellular calcium level in MDCK cells at 100 uM assessed as calcium influx by Fura-2 in presence of calcium and 1 uM verapamil L-type calcium channel blocker; type: functional, cell-based; conditions: Canis lupus familiaris
Method in brief: (§2)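 Fura-2-loaded MDCK cells in Ca2+-containing medium at 25 °C, pretreated 1 min with the 1 μM L-type blocker before 100 μM compound was added at 30 s. Response taken as net area under the [Ca2+]i curve from 30 to 250 s, expressed as percent of unblocked control. Means ± SEM of five experiments.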

[5] = tested on: MDCK; test: Induction of intracellular calcium level in MDCK cells at 100 uM by Fura-2 in calcium free medium in presence of endoplasmic reticulum Ca2+-ATPase inhibitor thapsigargin; type: functional, cell-based; conditions: Canis lupus familiaris; method in brief: as §1
[6] = tested on: MDCK; test: Induction of intracellular calcium level in MDCK cells at 100 uM by Fura-2 in presence of calcium and 10 nM phorbol myristate acetate protein kinase C activator; type: functional, cell-based; conditions: Canis lupus familiaris
Method in brief: (§3)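 Fura-2-loaded MDCK cells in Ca2+-containing medium (2 mM CaCl2, pH 7.4) at 25 °C, pretreated with 10 nM phorbol myristate acetate or 2 μM GF109203X before 100 μM compound. [Ca2+]i was read from the 340/380 nm fura-2 ratio. n = 5.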

[7] = tested on: MDCK; test: Induction of intracellular calcium level in MDCK cells assessed as sustained phase at 100 uM within 250 secs by Fura-2 in presence of extracellular calcium; type: functional, cell-based; conditions: Canis lupus familiaris
Method in brief: (§4)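 Trypsinized cells recovered 1 h, then loaded with 2 μM fura-2/AM for 30 min at 25 °C. Cells washed and resuspended in Ca2+-containing medium (2 mM CaCl2, 2 mM HEPES, pH 7.4); 0.5 million cells/mL in a stirred cuvette at 25 °C. Compound added at 30 s and recorded to 250 s. Excitation at 340/380 nm, emission at 510 nm. Calibration used Triton X-100 then 10 mM EGTA; Kd 155 nM. n = 5.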

[8] = tested on: MDCK; test: Induction of intracellular calcium level in MDCK cells at 1 uM by Fura-2 in presence of extracellular calcium; conditions: Canis lupus familiaris
[9] = tested on: MDCK; test: Induction of intracellular calcium level in MDCK cells at 25 to 100 uM by Fura-2 in presence of extracellular calcium; type: functional, cell-based; conditions: Canis lupus familiaris; method in brief: as §4
[10] = tested on: MDCK; test: Cell cycle arrest in MDCK cells assessed as accumulation at G1 phase at 100 uM after 16 hrs by flow cytometric analysis (reference value: 55.7%); type: functional, Canis lupus familiaris
[11] = tested on: MDCK; test: Induction of intracellular calcium level in MDCK cells at 100 uM by Fura-2 in presence of calcium and 1 uM nicardipine L-type calcium channel blocker; type: functional, cell-based; conditions: Canis lupus familiaris; method in brief: as §2
[12] = tested on: MDCK; test: Cell cycle arrest in MDCK cells assessed as accumulation at G2/M phase at 100 uM after 16 hrs by flow cytometric analysis (reference value: 19.8%); type: functional, Canis lupus familiaris
[13] = tested on: MDCK; test: Cytotoxicity against MDCK cells assessed as decrease in cell viability after 16 hrs by tetrazolium salt WST-1 assay; type: functional, cell-based; conditions: Canis lupus familiaris
Method in brief: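 MDCK cells plated at 1 × 10^4 per well and grown 24 h to 70% confluence, then exposed 16 h to compound (0–2 mM range). Cells washed, then incubated 2 h at 37 °C with WST-1; absorbance read at 450 nm. Values expressed as percent of vehicle control (0.1% DMSO). n = 5.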

[14] = tested on: MDCK; test: Induction of intracellular calcium level in MDCK cells assessed as rise in fura-2 340/380 excitation signal ratio at 100 uM treated at 30 secs by Fura-2 in presence of extracellular calcium; type: functional, cell-based; conditions: Canis lupus familiaris; method in brief: as §4
[15] = tested on: MDCK; test: Induction of intracellular calcium level in MDCK cells at 100 uM by Fura-2 in presence of calcium and 2 uM GF109203 X acetate protein kinase C inhibitor; type: functional, cell-based; conditions: Canis lupus familiaris; method in brief: as §3
[16] = tested on: MDCK; test: Induction of intracellular calcium level in MDCK cells at 100 uM assessed as calcium influx by Fura-2 in presence of calcium and 1 uM diltiazem L-type calcium channel blocker; type: functional, cell-based; conditions: Canis lupus familiaris; method in brief: as §2
[17] = tested on: MDCK; test: Induction of intracellular calcium level in MDCK cells at 100 uM preincubated 220 secs by Fura-2 in calcium free medium in presence of endoplasmic reticulum Ca2+-ATPase inhibitor thapsigargin; type: functional, cell-based; conditions: Canis lupus familiaris; method in brief: as §1
[18] = tested on: MDCK; test: Cell cycle arrest in MDCK cells assessed as accumulation at subG1 phase at 100 uM after 16 hrs by flow cytometric analysis (reference value: 0.5%); type: functional, Canis lupus familiaris
[19] = tested on: MDCK; test: Cell cycle arrest in MDCK cells assessed as accumulation at S phase at 100 uM after 16 hrs by flow cytometric analysis (reference value: 24.5%); type: functional, Canis lupus familiaris
[20] = tested on: MDCK; test: Induction of intracellular calcium level in MDCK cells at 50 uM by Fura-2 in presence of calcium relative to diallyl trisulfide; type: functional

`Nc1ncnc2c1ncn2[C@@H]1O[C@H](COP(=O)(O)OP(=O)(O)OP(=O)(O)O)[C@@H](O)[C@H]1O` [ADENOSINE TRIPHOSPHATE] was tested, and the Activity [1] was 132 nM, the Activity [2] was “inactive” and the Activity [3] was “Active”.
`C=CCSSSCC=C` [ALLITRIDIN] was tested, and the Activity [4] was “Active”, the Activity [5] was “inactive” and the Activity [6] was “Active”. The Activity [7] was “Active”, the Activity [8] was “inactive” and the Activity [9] was “Dose-dependent effect”. For the same compound, the Activity [10] was 26.8%, the Activity [11] was “inactive” and the Activity [12] was 38.6%. For the same compound, the IC50 [13] was 0.05 mM, the Activity [14] was “Active” and the Activity [15] was “Active”. The Activity [16] was “Active”, the Activity [17] was “inactive” and the Activity [2] was “Active”. For the same compound, the Activity [18] was 33.1% and the Activity [19] was 34.6%.
In the case of `C=CCSCC=C` [DIALLYL SULFIDE], the Activity [10] is reported as 53.3%, the Activity [12] is reported as 19% and the Activity ([20]; Canis lupus familiaris) is reported as “inactive”. The Activity [13] was “Dose-dependent effect”, the IC50 [13] was 3.26 mM and the Activity [18] was 1.1%. The Activity [19] was 27.7%.
In the case of `C=CCSSCC=C` [DIALLYLDISULFIDE], the Activity [10] is reported as 53.3%, the Activity [12] is reported as 20% and the Activity [20] is reported as 45.6%. For the same compound, the Activity [13] was “Dose-dependent effect”, the IC50 [13] was 1.82 mM and the Activity [18] was 7.1%. For the same compound, the Activity [19] was 26.8%.
